H69AR growth 86K: blocks growth of human H69AR lung tumor cells | viability, % at 10 µM | H69AR lung tumor viability, ATP luminescence, 72 h; stronger effect = lower value | 85,000 tested, 6% active;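 active means viability at or below 40%; inactive means viability above 40%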;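 further: multidrug resistant small cell line overexpressing MRP-1 efflux transporter; 100% = mean luminescence of untreated control wells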
Lung fibro prol: blocks proliferation of human lung fibroblasts; LL 47 human lung fibroblast viability, ATP luminescence; stronger effect = lower value; viability, % at 10 µM; 85,000 tested, 1.1% active;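 active means viability at or below 50% in the single dose screen; inactive means viability above 50%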;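 further: compound exposure lasted 72 h before the ATP readout; 100% = median luminescence of untreated cell-only wells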
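Material: human LL 47 lung fibroblast cells; quantity: 1,150 cells/well; medium: IMEM plus 15% FBS; doses: 0.1% DMSO in all compound wells; timing: overnight attachment after seeding, then 72 h compound exposure at 37 °C; detection: CellTiter-Glo luminescence; measure: % viability of median cell-only signal; controls: cell-only wells, no compound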
bCat KO growth: beta-catenin-lacking colon tumor cell growth suppression. HCT116 beta-catenin knockout viability, CellTiter-Glo, 60 h; stronger effect = lower value. viability, % at 10 µM. 140,000 tested, 1.5% active;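 active means viability at or under a set limit, the compound median less 4 SD, cut at about 6% in these data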;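 further: 0% = Hyamine 1622 control at 20 µM and 100% = untreated cell control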
HUVEC prolif 384: blocks proliferation of human endothelial cells; HUVEC proliferation, CellTiter-Glo luminescence, 72 h; stronger effect = lower value; viability, % at 10 µM (by protocol); 86,000 tested, 1.1% active; AID 648;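 active means viability at or below 30%; inactive means viability above 30%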;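 further: 100% = median luminescence of DMSO-only cell control wells on each plate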
HCT116 PTEN-null: PTEN-deleted cell growth suppression. viability, % at 10 µM. AID 827. HCT116 PTEN-null viability, CellTiter-Glo, 60 h; stronger effect = lower value. 140,000 tested, 1.2% active;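 active means viability at or below a set limit, 4 SD under the median of all tested compounds, cut at about 3.7% in these data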;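 further: PTEN knockout HCT116 line with beta catenin targeted HCT116 as companion control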
Numbers without * were called inactive; nt = no result given. The sample as a whole holds a higher share of hits than the screen did.

SMILES	H69AR growth 86K	Lung fibro prol	bCat KO growth	HUVEC prolif 384	HCT116 PTEN-null
O=C1[O][Bi][O]c2ccccc21	91	98	nt	103	nt
O=C(Nc1nnc(-c2ccccc2)s1)c1cc(S(=O)(=O)N2CCOCC2)c(Cl)cc1Cl	10.0*	93	35	47	65
Cc1cccc(OCCC(=O)N(C)CC(=O)Nc2cccc3ccccc23)c1	nt	nt	86	nt	79
COc1ccc2nc(N=Nc3c(O)ccc4ccccc34)sc2c1	nt	nt	5.3*	nt	7
CC(C)(CNC(=O)c1ccc([N+](=O)[O-])c(Cl)c1)CNC(=O)c1ccc([N+](=O)[O-])c(Cl)c1	nt	nt	2.0*	nt	2.1*
COc1ccc(NC(=O)Cn2cccc2)cc1Cl	nt	nt	94	nt	94
CCC(C)N=Cc1c(NCc2ccco2)nc2c(C)cccn2c1=O (stereo not given)	70	94	89	78	79
Cc1ccc(Nc2nc(N)nc(CN3CCN(c4ccccc4F)CC3)n2)cc1	90	95	79	75	76
CCOC(=O)NC(=O)COC(=O)Cc1cc(OC)c(OC)c(OC)c1	87	106	95	99	96
CCn1cc(Cl)c(C(=O)N2N=C3/C(=C/c4cccs4)CCCC3C2c2cccs2)n1 (stereo not given)	38*	92	54	75	51
Cc1ccc(-c2nc3cnccn3c2Nc2ccc3c(c2)OCCO3)o1	65	98	93	96	100
O=C(Nc1nc2ccc(Cl)cc2s1)[C@@H]1CCCN1C(=O)c1cccs1	nt	nt	68	nt	71
CC(OC(=O)c1ccc2ccccc2n1)C(=O)Nc1ccc(N2CCOCC2)cc1 (stereo not given)	88	93	104	92	95
COc1ccc2[nH]c3nc(SCC(=O)Nc4ccc5c(c4)OCO5)nnc3c2c1	nt	nt	75	nt	74
Cc1cc(C)cc(NC2=NC3(CCCCC3)N=C(N)N2)c1	18*	56	21	63	22
Cc1ccc(S/C=C\C(=O)c2ccccc2)cc1	1.2*	70	13	29*	71
COc1cc2nc(C3CC3)n(NC(=O)c3ccc(F)cc3)c(=O)c2cc1OC	79	94	93	110	106
O=S1(=O)C=C(Sc2nc3cc(Cl)ccc3o2)c2ccccc21	nt	nt	1.6*	nt	1.6*
CCc1nn(C(C)C(=O)N2CCc3ccccc3C2)c(=O)c2cc3occc3n12 (stereo not given)	nt	nt	107	nt	107
O=c1cc(CO)oc(C(Nc2ccccn2)c2cccc(F)c2)c1O (stereo not given)	91	97	102	102	113
Cc1cc(O)c(C(C)C)cc1NS(=O)(=O)c1ccccc1	nt	89	79	106	83
Cc1ccccc1CS(=O)(=O)c1nnc([C@H](CC(C)C)NC(=O)OC(C)(C)C)o1	76	3.9*	94	73	88
COc1cc2nc(C3CC3)n(NC(=O)c3ccc(Cl)cc3)c(=O)c2cc1OC	24*	91	55	68	59
O=C(Nc1cc(N2CCOCC2)ncn1)Nc1cccc2ccccc12	32*	97	53	75	51
Cc1ncsc1C(=O)N1N=C2/C(=C/c3ccccc3)CCCC2C1c1ccccc1 (stereo not given)	nt	nt	44	nt	39
SMILES	H69AR growth 86K	Lung fibro prol	bCat KO growth	HUVEC prolif 384	HCT116 PTEN-null
Cc1ccc(-c2nc3cnccn3c2Nc2ccc3c(c2)OCO3)cc1	25*	92	63	78	58
CN(C)S(=O)(=O)c1ccc(NC(=O)COC(=O)c2ccccn2)cc1	111	101	103	105	89
O=C(c1coc(=O)c2ccccc12)N1CCN(Cc2ccccc2)CC1	89	98	94	89	91
CCOc1ccc2nc(NC(=O)CS(=O)(=O)c3ccc(C)cc3)sc2c1	2.2*	85	73	66	80
O=C(OCn1ncc(Cl)c(Cl)c1=O)c1ccccc1Cl	nt	nt	3.9*	nt	7
CCOC(=O)Cc1csc(NC(=O)CCCCCN2C(=O)c3cccc4cccc(c34)C2=O)n1	41	55	nt	52	nt
CC(C)C[C@H](NC(=O)OC(C)(C)C)c1nnc(SCc2ccccc2)o1	98	96	77	99	72
CCc1ccccc1NC(=O)CC(O)(C(=O)OC)C(F)(F)F (stereo not given)	96	103	97	94	89
NC1=NC2(CCCCC2)N=C(Nc2ccc(F)cc2F)N1	nt	nt	107	nt	94
CC(=O)Nc1ccc(S(=O)(=O)Nc2c(C)nn(-c3ccccc3)c2C)cc1	49	88	80	91	74
c1ccc(OCCOCCN2CCN(C(c3ccccc3)c3ccccc3)CC2)cc1	nt	nt	52	nt	58
Cc1nn(-c2ccc(F)cc2)c(C)c1NS(=O)(=O)c1ccc2ccccc2c1	36*	96	62	77	52
CN1CCc2nc3sc(C(=O)C45CC6CC(CC(C6)C4)C5)c(N)c3cc2C1	nt	nt	3.5*	nt	0.6*
COC(=O)c1sc(S(=O)(=O)N2CCCCC2C(=O)O)c(C(=O)OC)c1C (stereo not given)	nt	nt	94	nt	101
CC(NC(=O)/C(=C/c1cccc([N+](=O)[O-])c1)NC(=O)c1ccco1)C(=O)O (stereo not given)	nt	nt	98	nt	92
Cc1ccc(C(=O)/C=C\NCc2ccccc2)cc1	nt	nt	96	nt	88
CC1CC(C)CN(Cc2nc(N)nc(Nc3ccc4ccccc4c3)n2)C1 (stereo not given)	12*	64	21	50	23
O=S(=O)(CCN1CCN(C(c2ccccc2)c2ccccc2)CC1)C(F)(F)F	4.4*	73	9	79	25
O=C(O)c1cccc(Nc2nc(N3CCOCC3)nc(N3CCOCC3)n2)c1	89	107	105	94	107
O=C(NCc1ccccn1)C1CCN(S(=O)(=O)c2cnc[nH]2)CC1	105	106	89	99	94
CCOC(=O)C1=C(O)/C(=C/c2cn(CC(=O)NCC3CCCO3)c3ccccc23)SC1=Nc1ccc(C)cc1 (stereo not given)	22.6*	26.8*	nt	11.6*	nt
Cc1cc(C)c(O)c(-c2cc(C(=O)NCc3ccccc3)[nH]n2)c1	90	110	99	85	79
CC(=O)N1CCN(c2ccc(NC(=O)c3ccc(C(C)(C)C)cc3)cc2)CC1	34*	97	5.9*	51	6
CN(Cc1ccccc1)C(=O)c1cccc(N2C(=O)NC3CC2(C)Oc2ccccc23)c1 (stereo not given)	88	99	89	93	77
O=C(CCCn1c(=O)c2sccc2n(Cc2ccc(F)cc2)c1=O)NCc1ccco1	22*	96	61	69	58
SMILES	H69AR growth 86K	Lung fibro prol	bCat KO growth	HUVEC prolif 384	HCT116 PTEN-null
COc1ccc(S(=O)(=O)n2nc(OC(=O)c3c(-c4ccccc4Cl)noc3C)cc2N)cc1	28*	110	97	83	94
COc1cccc(NC(=O)COC(=O)c2c3c(nc4ccccc24)CCC(C)C3)c1 (stereo not given)	23*	88	1.7*	31	1.4*
C=CCn1cnc2c(c1=O)c1nc3ccccc3nc1n2/N=C/c1cc(OC)c(OC)c(OC)c1	8.9*	24*	0.8*	39	1.4*
N#C/C(=C/c1ccc(-c2ccc(S(N)(=O)=O)cc2)o1)c1nc2ccccc2s1	nt	nt	1.5*	nt	1.8*
O=C(CCCCn1c(=O)c2ccccc2n(Cc2ccc(Cl)cc2)c1=O)NCc1ccco1	16*	54	53	52	42
CN1CCN(c2nc(Nc3cccc(C(F)(F)F)c3)nc(N3CCOCC3)n2)CC1	53	nt	50	9.8*	55

Screening results as filed in PubChem.
